Measured values reported in ChEMBL document CHEMBL4017507 (J Med Chem, 2017).

Columns and labels:
Human alphaherpesvirus 1 [1] = assay: Antiviral activity against Herpes simplex virus 1 KOS infected in human HEL cells assessed as inhibition of virus-induced cytopathic effect; assay type: functional, cell-based; conditions: Human alphaherpesvirus 1, KOS
Method in brief: (§1)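 Confluent HEL fibroblast monolayers were inoculated in 96-well plates with 100 CCID50 of virus in the presence of serially varied compound concentrations. Cytopathicity was scored once untreated infected controls reached full CPE.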

CCRF-CEM = assay: Cytostatic activity human CEM cells assessed as reduction in cell viability after 72 hrs by cell counting method; assay type: cell-based; conditions: ccrf-cem, 72 h
Method in brief: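 (5–7.5) × 10^? CEM cells per well were grown with compound for 72 h at 37 °C under humidified CO2. Cells were counted in a Coulter counter.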

Human alphaherpesvirus 3 [2] = assay: Antiviral activity against thymidine kinase deficient Varicella-Zoster virus 07-1 infected in human HEL cells assessed as inhibition of virus-induced cytopathic effect; assay type: functional, cell-based; conditions: Human alphaherpesvirus 3, 07-1, HEL
Method in brief: (§2)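 Confluent HEL fibroblast cultures were inoculated with 20 PFU of VZV in the presence of varying compound concentrations. Plaque formation was recorded once untreated infected controls reached completion.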

MT4 = assay: Cytotoxicity against human MT4 cells assessed as reduction in cell viability by cell counting method; assay type: cell-based
Method in brief: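 MT-4 cultures, untreated or treated, were assessed with an automated cell counter using propidium iodide staining to enumerate total and dead cells.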

Human alphaherpesvirus 1 [3] = assay: Antiviral activity against ACV-resistant thymidine kinase deficient Herpes simplex virus 1 KOS infected in human HEL cells assessed as inhibition of virus-induced cytopathic effect; assay type: functional, cell-based; conditions: Human alphaherpesvirus 1, KOS; method in brief: as §1
[4] = Cytotoxicity against human HEL cells assessed as alteration to cell morphology by microscopic analysis; assay type: cell-based
Method in brief: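 Minimal cytotoxic concentration is the compound concentration giving a microscopically visible alteration of HEL cell morphology, scored in the antiviral assay cultures.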

Human alphaherpesvirus 2 = assay: Antiviral activity against Herpes simplex virus 2 G infected in human HEL cells assessed as inhibition of virus-induced cytopathic effect; assay type: functional, cell-based; conditions: Human alphaherpesvirus 2, strain G; method in brief: as §1
HEL = assay: Cytotoxicity against human HEL cells assessed as cell growth inhibition by cell counting method; assay type: cell-based
Human alphaherpesvirus 3 [5] = assay: Antiviral activity against Varicella-Zoster virus OKA infected in human HEL cells assessed as inhibition of virus-induced cytopathic effect; assay type: functional, cell-based; conditions: Human alphaherpesvirus 3, strain Oka vaccine; method in brief: as §2
[6] = test system: Human immunodeficiency virus 1; assay: Antiviral activity against HIV1 X4LAI.04 infected in human MT4 cells assessed as decrease in viral replication by p24gag-based luminex assay; assay type: functional, cell-based; conditions: Human immunodeficiency virus 1, X4LAI.04, MT4
Method in brief: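 10^6 MT-4 cells were infected with HIV-1 X4LAI.04 (7 ng p24) for 2 h at 37 °C, then washed with PBS and resuspended. Compounds were added and cultures were kept 3 days at 37 °C. Supernatant p24 was measured by bead-based Luminex. Inhibition was calculated as (1 − p24 treated/p24 untreated) × 100, and EC50 was derived from it.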

Human betaherpesvirus 5 [7] = assay: Antiviral activity against human cytomegalovirus Davis infected in human HEL cells assessed as inhibition of virus-induced cytopathic effect; assay type: functional, cell-based; conditions: Human betaherpesvirus 5, Davis; method in brief: as §1
Human betaherpesvirus 5 [8] = assay: Antiviral activity against human cytomegalovirus AD-169 infected in human HEL cells assessed as inhibition of virus-induced cytopathic effect; assay type: functional, cell-based; conditions: Human betaherpesvirus 5, AD-169, HEL; method in brief: as §1

Row | SMILES | EC50 (Human alphaherpesvirus 1 [1]) [µM] | CC50 (CCRF-CEM) [µM] | EC50 (Human alphaherpesvirus 3 [2]) [µM] | IC50 (MT4) [µM] | EC50 (Human alphaherpesvirus 1 [3]) [µM] | MCC [4] [µM] | EC50 (Human alphaherpesvirus 2) [µM] | CC50 (HEL) [µM] | EC50 (Human alphaherpesvirus 3 [5]) [µM] | EC50 [6] [µM] | EC50 (Human betaherpesvirus 5 [7]) [µM] | EC50 (Human betaherpesvirus 5 [8]) [µM]
1 | CC(C)(NP(=O)(OCC(CCn1cnc2c(=O)[nH]c(N)nc21)COP(=O)(NC(C)(C)C(=O)OCc1ccccc1)Oc1ccccc1)Oc1ccccc1)C(=O)OCc1ccccc1 (stereo unspecified) | > 100 | 100 | 20.6 | 30 | > 100 | 50 to 100 | > 100 | > 100 | 10.3 | 19 | > 50 | > 50
2 | CC(C)(NP(=O)(OCC(CCn1cnc2c(=O)[nH]c(N)nc21)COP(=O)(NC(C)(C)C(=O)OCc1ccccc1)Oc1cccc2ccccc12)Oc1cccc2ccccc12)C(=O)OCc1ccccc1 (stereo unspecified) | > 20 | > 250 | > 50 | > 150 | > 20 | 50 to 100 | > 20 | > 100 | > 50 | > 150 | > 50 | > 50
3 | CC(C)(NP(=O)(OCC(COP(=O)(NC(C)(C)C(=O)OCc1ccccc1)Oc1ccccc1)OCn1cnc2c(=O)[nH]c(N)nc21)Oc1ccccc1)C(=O)OCc1ccccc1 (stereo unspecified) | 1.5 | 47 | 8.3 | 13 | 1.5 | > 50 | 2.5 | 82 | 21.7 | 10 | 23.6 | 50
4 | COc1nc(N)nc2c1ncn2CCC(COP(=O)(N[C@@H](C)C(=O)OCC(C)(C)C)Oc1cccc2ccccc12)COP(=O)(N[C@@H](C)C(=O)OCC(C)(C)C)Oc1cccc2ccccc12 (stereo partly specified) | > 100 | 4.6 | 7.7 | 5 | > 100 | 20 to 100 | > 100 | 2.5 | 4.3 | 8.2 | 20 | 15
5 | C[C@H](NP(=O)(OCC(CCn1cnc2c(=O)[nH]c(/N=C/N(C)C)nc21)COP(=O)(N[C@@H](C)C(=O)OCc1ccccc1)Oc1cccc2ccccc12)Oc1cccc2ccccc12)C(=O)OCc1ccccc1 (stereo partly specified) | > 100 | 19 | 11.7 | 4 | > 100 | 50 to 100 | > 100 | 19 | 8.8 | 3.2 | > 20 | > 20
6 | COc1nc(N)nc2c1ncn2CCC(CO)COP(=O)(N[C@@H](C)C(=O)OCC(C)(C)C)Oc1cccc2ccccc12 (stereo partly specified) | 9 | 17 | 6.2 | 35 | 15 | 50 to 100 | 9 | 7.6 | 2 | 41 | 40 | 50
7 | CC(C)(NP(=O)(OCC(COP(=O)(NC(C)(C)C(=O)OCc1ccccc1)Oc1cccc2ccccc12)OCn1cnc2c(=O)[nH]c(N)nc21)Oc1cccc2ccccc12)C(=O)OCc1ccccc1 (stereo unspecified) | 0.3 | > 20 | 7.2 | > 150 | 1.6 | 50 to 100 | 0.9 | > 100 | 13.6 | > 150 | 50 | ≥ 44.9
8 | C[C@H](NP(=O)(OCC(COP(=O)(N[C@@H](C)C(=O)OCc1ccccc1)Oc1cccc2ccccc12)SCn1cnc2c(=O)[nH]c(/N=C/N(C)C)nc21)Oc1cccc2ccccc12)C(=O)OCc1ccccc1 (stereo partly specified) | > 100 | 17 | > 20 | 4 | > 100 | 50 to 100 | > 100 | 30 | > 20 | 9 | > 50 | > 50
9 | C[C@H](NP(=O)(OCC(CCn1cnc2c(=O)[nH]c(N)nc21)COP(=O)(N[C@@H](C)C(=O)OCc1ccccc1)Oc1ccccc1)Oc1ccccc1)C(=O)OCc1ccccc1 (stereo partly specified) | > 100 | 76 | 41.5 | 10 | > 100 | 50 to 100 | > 100 | ≥ 100 | 16.3 | 8 | > 50 | > 50
10 | CC(C)(NP(=O)(OCC(CO)CCn1cnc2c(=O)[nH]c(N)nc21)Oc1ccccc1)C(=O)OCc1ccccc1 (stereo unspecified) | 29 | 252 | > 50 | > 150 | 100 | 50 to 100 | 39 | > 50 | > 50 | 68 | > 50 | > 50
11 | CC(C)OC(=O)[C@H](C)NP(=O)(OCC(COP(=O)(N[C@@H](C)C(=O)OC(C)C)Oc1cccc2ccccc12)OCn1cnc2c(=O)[nH]c(N)nc21)Oc1cccc2ccccc12 (stereo partly specified) | 1.2 | > 100 | 1.1 | 6 | ≥ 73 | ≥ 100 | 1.4 | > 50 | 4.2 | 8.5 | 2.7 | 16.3
12 | C[C@H](NP(=O)(OCC(CCn1cnc2c(Cl)nc(N)nc21)COP(=O)(N[C@@H](C)C(=O)OCc1ccccc1)Oc1ccccc1)Oc1ccccc1)C(=O)OCc1ccccc1 (stereo partly specified) | > 100 | 14 | 44.1 | 20 | > 100 | > 100 | > 100 | 4 | 44 | 7 | > 100 | > 100
13 | CCC(C)(C)COC(=O)[C@H](C)NP(=O)(OCC(CCn1cnc2c(OC)nc(N)nc21)COP(=O)(N[C@@H](C)C(=O)OCC(C)(C)CC)Oc1cccc2ccccc12)Oc1cccc2ccccc12 (stereo partly specified) | > 100 | 7.2 | 9.5 | 9 | > 100 | 50 to 100 | > 100 | 5 | 6.4 | 5.6 | > 20 | > 20
